Data reported in ChEMBL document CHEMBL5126676, “Identification of Inhibitors of the Schistosoma mansoni VKR2 Kinase Domain” (ACS Med Chem Lett, 2022).
Activity calls are given as the source filed them. The calls are words filed in the database; no cut-off is given here.

Tests used:
Venus kinase receptor 2 [1] = molecular target: T1, Venus kinase receptor 2 (Schistosoma mansoni, UniProt D5JEH1); experiment: Binding affinity to Schistosoma mansoni N-terminal His6-tagged full-length VKR2 kinase domain expressed in baculovirus infected Sf9 insect cells in presence of ATPgammaS by SPR analysis
Schistosoma mansoni [2] = experiment: Antischistosomal activity against adult Schistosoma mansoni assessed as reduction in worm motility at 10 uM measured after 2 hrs by inverted microscopy; type: functional, organism-based
Outline: (§1)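 Adult S. mansoni worms exposed ex vivo to 10 μM compound. Observed at 2, 5 and 24 h and scored with an observation-based severity system. Descriptors recorded: degenerating, uncoordinated, slow, on sides (no adherence to the well floor by oral or ventral sucker), and tegument blebs. Three to five biological singleton assays.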

Schistosoma mansoni [3] = experiment: Antischistosomal activity against adult Schistosoma mansoni assessed as loss of worm ability to adhere to well floor at 10 uM measured after 2 hrs by inverted microscopy; type: functional, organism-based; outline: as §1
Schistosoma mansoni [4] = experiment: Antischistosomal activity against adult Schistosoma mansoni assessed as worm degeneration at 10 uM measured after 24 hrs by inverted microscopy; type: functional, organism-based; outline: as §1
Schistosoma mansoni [5] = experiment: Antischistosomal activity against adult Schistosoma mansoni assessed as damage to the tegument by measuring blebbing at 10 uM measured after 24 hrs by inverted microscopy; type: functional, organism-based; outline: as §1
Schistosoma mansoni [6] = experiment: Antischistosomal activity against adult Schistosoma mansoni assessed as damage to the tegument by measuring bubbling at 10 uM measured after 24 hrs by inverted microscopy; type: functional, organism-based; outline: as §1
Schistosoma mansoni [7] = experiment: Antischistosomal activity against adult Schistosoma mansoni assessed as reduction in worm motility at 10 uM by worm assay; type: functional, organism-based; settings: time 2-24 hrs, TDE = time-dependent effect
Outline: (§2)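 Ex vivo adult S. mansoni were incubated with 10 μM compound. Average worm motility per well was recorded by WormAssay over time at 2, 5 and 24 h. Three to five biological assays. Significance was tested by two-tailed Student's t-test.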

Venus kinase receptor 2 [8] = molecular target: T1, Venus kinase receptor 2; experiment: Inhibition of Schistosoma mansoni N-terminal His6-tagged full-length VKR2 kinase domain expressed in baculovirus infected Sf9 insect cells assessed as reduction in autophosphorylation measured after 30 mins in presence of ATP by ADP-glo kinase assay
Outline: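 Autophosphorylation of the SmVKR2 kinase domain, used as the read-out because no substrate is known, with 10 μM ATP. Concentration–response curves were run in triplicate, and IC50 was fitted from them; the paper plots mean ± SD.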

Schistosoma mansoni [9] = experiment: Antischistosomal activity against adult Schistosoma mansoni assessed as reduction in worm movement at 10 uM measured after 2 to 24 hrs by inverted microscopy; type: functional, organism-based; settings: time 2-24 hrs; outline: as §1
Schistosoma mansoni [10] = experiment: Antischistosomal activity against adult Schistosoma mansoni assessed as reduction in worm motility at 10 uM measured after 2 to 24 hrs by worm assay; type: functional, organism-based; settings: time 2-24 hrs; outline: as §2

T1 sequence (D5JEH1 whole entry, the tested form may be a part): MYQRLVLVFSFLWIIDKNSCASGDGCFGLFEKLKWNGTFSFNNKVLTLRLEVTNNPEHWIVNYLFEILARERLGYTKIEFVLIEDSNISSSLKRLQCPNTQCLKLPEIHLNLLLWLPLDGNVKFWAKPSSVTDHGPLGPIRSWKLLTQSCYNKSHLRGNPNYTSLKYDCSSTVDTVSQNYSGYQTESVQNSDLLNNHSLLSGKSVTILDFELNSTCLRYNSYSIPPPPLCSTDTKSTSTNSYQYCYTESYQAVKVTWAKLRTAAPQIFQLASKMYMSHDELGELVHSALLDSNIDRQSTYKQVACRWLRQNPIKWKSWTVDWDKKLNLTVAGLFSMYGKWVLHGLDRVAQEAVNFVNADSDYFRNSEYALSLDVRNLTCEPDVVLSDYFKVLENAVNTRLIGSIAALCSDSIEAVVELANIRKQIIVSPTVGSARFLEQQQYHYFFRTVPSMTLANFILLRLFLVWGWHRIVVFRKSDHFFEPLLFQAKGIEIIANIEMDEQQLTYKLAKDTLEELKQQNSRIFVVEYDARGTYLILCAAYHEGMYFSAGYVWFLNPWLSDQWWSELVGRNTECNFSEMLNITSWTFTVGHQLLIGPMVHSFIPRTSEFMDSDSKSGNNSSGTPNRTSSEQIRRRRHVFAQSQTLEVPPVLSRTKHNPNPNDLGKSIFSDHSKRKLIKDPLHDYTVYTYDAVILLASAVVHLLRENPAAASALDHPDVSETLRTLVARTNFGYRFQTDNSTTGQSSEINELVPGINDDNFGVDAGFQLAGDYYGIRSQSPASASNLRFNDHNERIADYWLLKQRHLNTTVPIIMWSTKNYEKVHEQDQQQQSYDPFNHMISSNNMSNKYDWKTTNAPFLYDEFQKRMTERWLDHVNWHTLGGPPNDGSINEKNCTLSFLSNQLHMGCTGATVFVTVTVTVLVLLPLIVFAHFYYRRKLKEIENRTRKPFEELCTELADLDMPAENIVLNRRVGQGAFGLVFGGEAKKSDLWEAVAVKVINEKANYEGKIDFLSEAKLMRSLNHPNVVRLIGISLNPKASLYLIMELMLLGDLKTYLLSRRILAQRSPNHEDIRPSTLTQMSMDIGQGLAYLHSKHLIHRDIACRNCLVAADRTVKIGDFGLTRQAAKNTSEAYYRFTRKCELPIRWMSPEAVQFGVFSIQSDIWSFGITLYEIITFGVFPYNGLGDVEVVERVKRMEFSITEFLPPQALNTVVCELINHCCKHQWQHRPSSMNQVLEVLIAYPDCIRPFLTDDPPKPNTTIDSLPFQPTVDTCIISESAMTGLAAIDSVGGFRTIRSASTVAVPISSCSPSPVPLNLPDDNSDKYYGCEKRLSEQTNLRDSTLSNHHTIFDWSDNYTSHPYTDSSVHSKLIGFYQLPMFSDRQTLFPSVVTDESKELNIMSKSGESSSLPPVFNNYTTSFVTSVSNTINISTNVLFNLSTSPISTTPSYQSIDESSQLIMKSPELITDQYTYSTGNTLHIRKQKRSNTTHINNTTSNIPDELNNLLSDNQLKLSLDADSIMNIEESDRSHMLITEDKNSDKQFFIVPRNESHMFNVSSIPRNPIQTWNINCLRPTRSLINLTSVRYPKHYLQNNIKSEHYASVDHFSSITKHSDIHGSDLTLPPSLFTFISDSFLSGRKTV

Nc1n[nH]c2cnc(-c3ccccc3)cc12
Kd (Venus kinase receptor 2 [1]): 47 µM

CC(C)Oc1ccc2c(-c3ccnc(Nc4ccc(N5CCN(C)CC5)cc4)n3)cnn2n1
Kd (Venus kinase receptor 2 [1]): 3.4 µM | Activity (Schistosoma mansoni [2]): Active | Activity (Schistosoma mansoni [3]): Active | Activity (Schistosoma mansoni [4]): Active | Activity (Schistosoma mansoni [5]): Active | Activity (Schistosoma mansoni [6]): Active | Activity (Schistosoma mansoni [7]): Tde | IC50 (Venus kinase receptor 2 [8]): 20.1 µM

Cc1n[nH]c2cc(Nc3ccnc(Nc4cccc(CN5CCOCC5)c4)n3)ccc12
Kd (Venus kinase receptor 2 [1]): 39 µM

O=C(Nc1n[nH]c2cnc(-c3ccc(O)cc3)cc12)C1CC1
Kd (Venus kinase receptor 2 [1]): 170 µM | Activity (Schistosoma mansoni [9]): Active | Activity (Schistosoma mansoni [10]): Active

Nc1nc(N)c2nc(-c3ccccc3)[nH]c2n1
Kd (Venus kinase receptor 2 [1]): 82 µM

CNC(=O)c1ccccc1Nc1nc(Nc2cccc(CS(C)(=O)=O)c2)ncc1C
Kd (Venus kinase receptor 2 [1]): 0.44 µM | IC50 (Venus kinase receptor 2 [8]): 6.47 µM

CN(C)CCNS(=O)(=O)c1ccc(-c2ccnc3[nH]ccc23)cc1
Kd (Venus kinase receptor 2 [1]): 8.2 µM

CS(=O)(=O)Nc1ccc(-c2ccnc3[nH]ccc23)cc1
Kd (Venus kinase receptor 2 [1]): 7.8 µM

Cc1cccc(Nc2nc(NCCN)ncc2C(N)=O)c1
Kd (Venus kinase receptor 2 [1]): 4.5 µM

NC(=O)Nc1sc(-c2ccc(F)cc2)cc1C(N)=O
Kd (Venus kinase receptor 2 [1]): 16 µM

Cc1cccc(Nc2nc(N[C@H]3CCCC[C@H]3N)ncc2C(N)=O)c1
Kd (Venus kinase receptor 2 [1]): 1.96 µM | Activity (Schistosoma mansoni [9]): Active | Activity (Schistosoma mansoni [10]): Active | IC50 (Venus kinase receptor 2 [8]): 5.69 µM

NCCNS(=O)(=O)c1ccc(-c2ccnc3[nH]ccc23)cc1
Kd (Venus kinase receptor 2 [1]): 2.53 µM
